{"source": "ChEMBL document CHEMBL5303300", "about": "“EUbOPEN Chemogenomics Library - Multiplex” (2023)", "tested_on": "Fibroblast", "experiment": "Multiplex assay against human fibroblast", "format": "toxicity, cell-based", "conditions": "number of replicates 2", "outline": "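Phenotypes for tubulin, mitochondrial mass and membrane permeability are expressed as per cents of healthy-nucleus cells. Cells were stained live at seeding with Hoechst33342, BioTracker Green Microtubule Cytoskeleton Dye, MitoTracker Red and Annexin V Alexa Fluor 680, then imaged after compound addition on a CQ1 microscope at 37°C and 5% CO2. Machine-learning gating in CellPathfinder separated Hoechst high-intensity objects from normal cells, divided normal cells by nuclear state (healthy, pyknosed, fragmented) and divided pyknosed cells into mitotic or apoptotic.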", "key": {"[1]": {"conditions": "12 h, 1 µM, compound concentration 1 uM"}, "[2]": {"conditions": "12 h, 10 µM, compound concentration 10 uM"}, "[3]": {"conditions": "24 h, 1 µM, compound concentration 1 uM"}, "[4]": {"conditions": "24 h, 10 µM, compound concentration 10 uM"}, "[5]": {"conditions": "48 h, 1 µM, compound concentration 1 uM"}, "[6]": {"conditions": "48 h, 10 µM, compound concentration 10 uM"}}, "note": "Values joined by “and” are separate entries in the source; they are usually repeats but may differ in a detail not shown here. Equal values may be shown once."}
{"compound": "CS(=O)(=O)c1ccc(NC(=O)c2cccc(COc3ccc(Br)cc3CNCCO)c2)c(Cl)c1.O=CO", "values": [{"measurement": "Population Apoptotic (%)", "setting": "[1]", "value": "47% and 51%"}, {"measurement": "Population Fragmented Nuclei (%)", "setting": "[1]", "value": 11, "unit": "%"}, {"measurement": "Population Healthy Nuclei (%)", "setting": "[1]", "value": "64% and 70%"}, {"measurement": "Total Cell Count", "setting": "[1]", "value": "184 and 209"}, {"measurement": "Population Apoptotic (%)", "setting": "[2]", "value": 56, "unit": "%"}, {"measurement": "Population Fragmented Nuclei (%)", "setting": "[2]", "value": "22% and 14%"}, {"measurement": "Population Healthy Nuclei (%)", "setting": "[2]", "value": "58% and 59%"}, {"measurement": "Total Cell Count", "setting": "[2]", "value": "327 and 259"}, {"measurement": "Population Apoptotic (%)", "setting": "[3]", "value": "61% and 71%"}, {"measurement": "Population Fragmented Nuclei (%)", "setting": "[3]", "value": 11, "unit": "%"}, {"measurement": "Population Healthy Nuclei (%)", "setting": "[3]", "value": "60% and 68%"}, {"measurement": "Population Pyknosed Nuclei (%)", "setting": "[3]", "value": 19, "unit": "%"}, {"measurement": "Total Cell Count", "setting": "[3]", "value": "187 and 198"}, {"measurement": "Population Apoptotic (%)", "setting": "[4]", "value": "57% and 85%"}, {"measurement": "Population Fragmented Nuclei (%)", "setting": "[4]", "value": "15% and 18%"}, {"measurement": "Population Healthy Nuclei (%)", "setting": "[4]", "value": "65% and 64%"}, {"measurement": "Total Cell Count", "setting": "[4]", "value": "227 and 235"}, {"measurement": "Population Apoptotic (%)", "setting": "[5]", "value": "76% and 80%"}, {"measurement": "Population Fragmented Nuclei (%)", "setting": "[5]", "value": "16% and 17%"}, {"measurement": "Population Healthy Nuclei (%)", "setting": "[5]", "value": "64% and 70%"}, {"measurement": "Population Pyknosed Nuclei (%)", "setting": "[5]", "value": 19, "unit": "%"}, {"measurement": "Total Cell Count", "setting": "[5]", "value": "178 and 216"}, {"measurement": "Population Apoptotic (%)", "setting": "[6]", "value": "85% and 87%"}, {"measurement": "Population Fragmented Nuclei (%)", "setting": "[6]", "value": "16% and 13%"}, {"measurement": "Population Healthy Nuclei (%)", "setting": "[6]", "value": "70% and 72%"}, {"measurement": "Population Pyknosed Nuclei (%)", "setting": "[6]", "value": 14, "unit": "%"}, {"measurement": "Total Cell Count", "setting": "[6]", "value": "211 and 226"}]}
{"compound": "C[C@@H](OC[C@@]1(c2ccccc2)CC[C@]2(CCC(=O)N2)CN1)c1cc(C(F)(F)F)cc(C(F)(F)F)c1", "note": "[ROLAPITANT]", "values": [{"measurement": "Population Apoptotic (%)", "setting": "[1]", "value": "32% and 48%"}, {"measurement": "Population Fragmented Nuclei (%)", "setting": "[1]", "value": "7% and 12%"}, {"measurement": "Population Healthy Nuclei (%)", "setting": "[1]", "value": "76% and 62%"}, {"measurement": "Population Hoechst High Intensity Objects (%)", "setting": "[1]", "value": 0, "unit": "%"}, {"measurement": "Population Membrane Permeable-Phenotype (%)", "setting": "[1]", "value": "9% and 4%"}, {"measurement": "Population Mitochondria Different-Phenotype (%)", "setting": "[1]", "value": "4% and 2%"}, {"measurement": "Population Mitotic Cells (%)", "setting": "[1]", "value": "67% and 51%"}, {"measurement": "Population Normal (%)", "setting": "[1]", "value": "100% and 99%"}, {"measurement": "Population Pyknosed Nuclei (%)", "setting": "[1]", "value": "15% and 25%"}, {"measurement": "Population Tubulin-Different-Phenotype (%)", "setting": "[1]", "value": "26% and 13%"}, {"measurement": "Total Cell Count", "setting": "[1]", "value": "195 and 264"}, {"measurement": "Population Apoptotic (%)", "setting": "[2]", "value": "40% and 46%"}, {"measurement": "Population Fragmented Nuclei (%)", "setting": "[2]", "value": "17% and 10%"}, {"measurement": "Population Healthy Nuclei (%)", "setting": "[2]", "value": "67% and 71%"}, {"measurement": "Population Hoechst High Intensity Objects (%)", "setting": "[2]", "value": 0, "unit": "%"}, {"measurement": "Population Membrane Permeable-Phenotype (%)", "setting": "[2]", "value": "5% and 6%"}, {"measurement": "Population Mitochondria Different-Phenotype (%)", "setting": "[2]", "value": "7% and 3%"}, {"measurement": "Population Mitotic Cells (%)", "setting": "[2]", "value": "60% and 53%"}, {"measurement": "Population Normal (%)", "setting": "[2]", "value": 100, "unit": "%"}, {"measurement": "Population Pyknosed Nuclei (%)", "setting": "[2]", "value": "15% and 17%"}, {"measurement": "Population Tubulin-Different-Phenotype (%)", "setting": "[2]", "value": "45% and 26%"}, {"measurement": "Total Cell Count", "setting": "[2]", "value": "131 and 146"}, {"measurement": "Population Apoptotic (%)", "setting": "[3]", "value": "40% and 55%"}, {"measurement": "Population Fragmented Nuclei (%)", "setting": "[3]", "value": "15% and 13%"}, {"measurement": "Population Healthy Nuclei (%)", "setting": "[3]", "value": "74% and 66%"}, {"measurement": "Population Hoechst High Intensity Objects (%)", "setting": "[3]", "value": 0, "unit": "%"}, {"measurement": "Population Membrane Permeable-Phenotype (%)", "setting": "[3]", "value": "2% and 8%"}, {"measurement": "Population Mitochondria Different-Phenotype (%)", "setting": "[3]", "value": 1, "unit": "%"}, {"measurement": "Population Mitotic Cells (%)", "setting": "[3]", "value": "60% and 44%"}, {"measurement": "Population Normal (%)", "setting": "[3]", "value": 100, "unit": "%"}, {"measurement": "Population Pyknosed Nuclei (%)", "setting": "[3]", "value": "9% and 20%"}, {"measurement": "Population Tubulin-Different-Phenotype (%)", "setting": "[3]", "value": "19% and 18%"}, {"measurement": "Total Cell Count", "setting": "[3]", "value": "202 and 257"}, {"measurement": "Population Apoptotic (%)", "setting": "[4]", "value": "52% and 60%"}, {"measurement": "Population Fragmented Nuclei (%)", "setting": "[4]", "value": "23% and 16%"}, {"measurement": "Population Healthy Nuclei (%)", "setting": "[4]", "value": "62% and 66%"}, {"measurement": "Population Hoechst High Intensity Objects (%)", "setting": "[4]", "value": 0, "unit": "%"}, {"measurement": "Population Membrane Permeable-Phenotype (%)", "setting": "[4]", "value": "2% and 3%"}, {"measurement": "Population Mitochondria Different-Phenotype (%)", "setting": "[4]", "value": "14% and 5%"}, {"measurement": "Population Mitotic Cells (%)", "setting": "[4]", "value": "47% and 40%"}, {"measurement": "Population Normal (%)", "setting": "[4]", "value": 100, "unit": "%"}, {"measurement": "Population Pyknosed Nuclei (%)", "setting": "[4]", "value": "14% and 16%"}, {"measurement": "Population Tubulin-Different-Phenotype (%)", "setting": "[4]", "value": "59% and 28%"}, {"measurement": "Total Cell Count", "setting": "[4]", "value": "134 and 153"}, {"measurement": "Population Apoptotic (%)", "setting": "[5]", "value": "58% and 66%"}, {"measurement": "Population Fragmented Nuclei (%)", "setting": "[5]", "value": "13% and 11%"}, {"measurement": "Population Healthy Nuclei (%)", "setting": "[5]", "value": "78% and 74%"}, {"measurement": "Population Hoechst High Intensity Objects (%)", "setting": "[5]", "value": 0, "unit": "%"}, {"measurement": "Population Membrane Permeable-Phenotype (%)", "setting": "[5]", "value": "4% and 8%"}, {"measurement": "Population Mitochondria Different-Phenotype (%)", "setting": "[5]", "value": 1, "unit": "%"}, {"measurement": "Population Mitotic Cells (%)", "setting": "[5]", "value": "41% and 33%"}, {"measurement": "Population Normal (%)", "setting": "[5]", "value": 100, "unit": "%"}, {"measurement": "Population Pyknosed Nuclei (%)", "setting": "[5]", "value": "8% and 14%"}, {"measurement": "Population Tubulin-Different-Phenotype (%)", "setting": "[5]", "value": "14% and 11%"}, {"measurement": "Total Cell Count", "setting": "[5]", "value": "204 and 254"}, {"measurement": "Population Apoptotic (%)", "setting": "[6]", "value": "85% and 93%"}, {"measurement": "Population Fragmented Nuclei (%)", "setting": "[6]", "value": "32% and 23%"}, {"measurement": "Population Healthy Nuclei (%)", "setting": "[6]", "value": "58% and 67%"}, {"measurement": "Population Hoechst High Intensity Objects (%)", "setting": "[6]", "value": 0, "unit": "%"}, {"measurement": "Population Membrane Permeable-Phenotype (%)", "setting": "[6]", "value": "5% and 3%"}, {"measurement": "Population Mitochondria Different-Phenotype (%)", "setting": "[6]", "value": "3% and 6%"}, {"measurement": "Population Mitotic Cells (%)", "setting": "[6]", "value": "14% and 6%"}, {"measurement": "Population Normal (%)", "setting": "[6]", "value": 100, "unit": "%"}, {"measurement": "Population Pyknosed Nuclei (%)", "setting": "[6]", "value": "8% and 9%"}, {"measurement": "Population Tubulin-Different-Phenotype (%)", "setting": "[6]", "value": "44% and 20%"}, {"measurement": "Total Cell Count", "setting": "[6]", "value": "158 and 167"}]}
